HKDC1 inhibitor = HKDC1 (human) hexokinase inhibition; Q2TB90; recombinant HKDC1, G6PDH/diaphorase resazurin coupled fluorescence; inhibition, % at 20 µM; hit rate 0.16% among 340,000; AID 493160;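 active = inhibition above about 35% when tested at 20 µM, limit read from the data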;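 also: plate controls were DMSO wells with enzyme for no effect and DMSO wells lacking enzyme for full effect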
Target sequence (Q2TB90 whole entry, looked up): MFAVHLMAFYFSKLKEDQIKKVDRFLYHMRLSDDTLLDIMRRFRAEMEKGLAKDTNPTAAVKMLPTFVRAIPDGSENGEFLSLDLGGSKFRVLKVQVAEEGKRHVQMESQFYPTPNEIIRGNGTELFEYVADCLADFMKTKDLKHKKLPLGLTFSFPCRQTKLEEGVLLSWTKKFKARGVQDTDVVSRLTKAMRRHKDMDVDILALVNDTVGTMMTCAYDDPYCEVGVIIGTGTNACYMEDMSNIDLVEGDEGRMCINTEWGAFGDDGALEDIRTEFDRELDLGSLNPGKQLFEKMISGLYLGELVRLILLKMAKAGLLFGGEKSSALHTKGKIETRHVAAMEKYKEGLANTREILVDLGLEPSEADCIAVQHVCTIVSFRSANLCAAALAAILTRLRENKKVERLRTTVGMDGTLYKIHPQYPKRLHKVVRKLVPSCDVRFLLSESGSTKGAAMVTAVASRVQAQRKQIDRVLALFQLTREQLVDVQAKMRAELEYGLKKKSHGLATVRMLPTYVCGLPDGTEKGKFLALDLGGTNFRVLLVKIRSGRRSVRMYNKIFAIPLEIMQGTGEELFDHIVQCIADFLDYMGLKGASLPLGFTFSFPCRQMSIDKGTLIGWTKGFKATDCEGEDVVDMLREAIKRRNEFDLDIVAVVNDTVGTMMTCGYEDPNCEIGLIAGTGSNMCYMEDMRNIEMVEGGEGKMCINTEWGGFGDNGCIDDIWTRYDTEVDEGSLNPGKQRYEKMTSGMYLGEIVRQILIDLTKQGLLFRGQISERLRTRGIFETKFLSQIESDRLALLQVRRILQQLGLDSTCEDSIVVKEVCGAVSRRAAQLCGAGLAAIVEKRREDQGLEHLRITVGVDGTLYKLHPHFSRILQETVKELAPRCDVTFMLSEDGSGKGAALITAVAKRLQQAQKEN
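Test system: Recombinant HKDC1 (HK5) hexokinase enzyme, produced in-house | Input: HKDC1 at 5 µg/mL | Buffer or medium: Tris pH 8.0 buffer with MgCl2, Tween-20, BSA, BME | Schedule: 90 min reaction incubation at room temperature, dark | Technique: Resazurin-to-resorufin fluorescence via G6PDH and diaphorase coupling, 525/613 nm | Controls: DMSO wells with and without enzyme mix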
PfGluPho inh = PfG6PD (Plasmodium falciparum) enzyme inhibition; PfGluPho enzyme, NADPH resazurin-diaphorase fluorescence; AID 504690; hit rate 0.78% among 350,000; inhibition, % at 20 µM;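 active = inhibition reaching at least a set limit at 20 µM in the primary screen, cut at about 59% in these data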;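 also: 0% = DMSO wells with substrate and 100% = DMSO wells lacking glucose-6-phosphate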
G6PDH CS = inhibits Leuconostoc G6PDH, flagging false hits in G6PDH-based assays; Purified L. mesenteroides G6PDH, diaphorase/resazurin coupled fluorescence, 45 min; inhibition, % at 5 µM; hit rate 0.12% among 200,000; in the data active = inhibition above about 50%
Diaphorase inh = diaphorase inhibition or chemical oxidation counter-screen; diaphorase resazurin-to-resorufin fluorescence, NADH, 16 min; bacterial (C. kluyveri) enzyme, not human; inhibition, % at 20 µM; hit rate 0.69% among 190,000; AID 1217;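 active = primary screen inhibition at 20 µM above a set limit, cut at about 50% in these data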;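 also: plate controls were DMSO with full reaction for no effect and wells lacking NADH for full effect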
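Test system: bacterial diaphorase enzyme (C. kluyveri); Quantity: 0.14 U/mL diaphorase, enzyme working solution; Times: reaction incubation of 16 min at room temperature; Measured by: fluorescence of resorufin formed from resazurin, Ex 544/Em 590 nm; Benchmarks: positive control minus NADH, DMSO neutral control.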
Diaph act CS = diaphorase activation or chemical reduction counter-screen. Diaphorase/resazurin coupled assay, resorufin fluorescence, 16 min; stronger effect = higher value; 1 = vehicle wells, 0 = NADH-free wells. activation factor at 20 µM. hit rate 0.005% among 190,000. AID 1229;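 active = diaphorase activity raised at least twofold by the compound at 20 µM; inactive = activation factor below 2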
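Test system: Clostridium kluyveri diaphorase, purified enzyme. Buffer or medium: 50 mM HEPES pH 7.4 buffer plus MgCl2 and Tween 20. Also added: 0.114 mM NADH and 0.1 mM resazurin, final amounts. Dosing: compound 20 µM once, DMSO 1%. Schedule: 16 min enzyme reaction, ambient temperature. Detection: fluorescence of resorufin, 544 nm excitation, 590 nm emission.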
PfGluPho conf = confirmation of Plasmodium falciparum G6PD inhibitors; shares compounds with PfGluPho inh; recombinant PfGluPho, NADPH-diaphorase-resazurin fluorescence; inhibition, % at 20 µM; hit rate 34% among 2,400; AID 504753;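 active = inhibition of at least 50% at 20 µM in any single replicate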;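 also: 0% = DMSO with substrate and 100% = DMSO lacking glucose-6-phosphate substrate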
Diaphorase 10uM = counter-screen for P. falciparum G6PD inhibitors: diaphorase inhibitors, oxidizers. shares compounds with PfGluPho inh. diaphorase-coupled resazurin reduction, fluorescence, NADPH 10 uM. inhibition, % at 20 µM. hit rate 39% among 820. AID 504862;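 active = average inhibition reaching 50% or more with the compound at 20 µM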;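 also: resorufin red fluorescence formed as diaphorase reduces resazurin using NADPH; 0% = DMSO with enzyme and 100% = DMSO without enzyme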
Diaph ctr 30uM = diaphorase inhibition or oxidation at 30 uM NADPH. shares compounds with PfGluPho inh. Diaphorase/resazurin coupled assay, resorufin fluorescence. inhibition, % at 20 µM. hit rate 29% among 820;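 active = inhibition averaging 50% or more, tested at 20 µM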;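 also: 0% = DMSO with enzyme and 100% = DMSO wells lacking diaphorase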
Numbers without * were called inactive; x = not tested or not shown. Only some compounds are listed: those with a hit (about 1.3% of all), similar ones and a draw of the others.

SMILES	HKDC1 inhibitor	PfGluPho inh	G6PDH CS	Diaphorase inh	Diaph act CS	PfGluPho conf	others
O=c1[nH]c2ccccc2n1Cc1ccc(F)cc1	-2	-4	x	x	x	x
COc1ccc(C(C)=O)cc1CSc1nncn1C	0	9	8	3	1	x
Cc1c(C(=O)Nc2ccncc2)sc2nc(-c3ccc(F)cc3)cn12	8	84*	-45	17	0.8	10
COc1ccc(CCNC(=O)CSc2nc3[nH]ncc3c(=O)n2-c2ccccc2OC)cc1OC	-6	14	4	-1	1	x
O=C(O)c1cccc(NC(=S)N/N=C/c2ccccn2)c1	-33	68*	3	13	0.9	44
Cc1cc(O)c(C(C)C)cc1N=Cc1ccc(N(C)C)cc1	25	106*	x	x	x	83*	Diaphorase 10uM=87*;Diaph ctr 30uM=43
COc1ccc(NC(=O)c2nc3ccccc3s2)cc1	1	79*	-2	-6	1.1	16
COc1cccc(CNC(=O)c2cccc(NC(=O)CC3SC(N4CCCCC4)=NC3=O)c2)c1 (centres undefined)	0	-10	x	x	x	x
COc1cccc(C=Nc2cc(C(C)C)c(O)cc2C)c1O	23	114*	x	x	x	67*	Diaphorase 10uM=6;Diaph ctr 30uM=-1
CCOCCCn1c(=N)c(C(N)=S)cc2c(=O)n3cccc(C)c3nc21	2	64*	-34	8	0.9	8
Cc1ccc(NC(=O)c2ccc(Cl)c(N3C(=O)C=CC3=O)c2)cc1	2	100*	-2	4	1	100*	Diaphorase 10uM=-22;Diaph ctr 30uM=-7
COc1ccc(/C=C/C(=O)Oc2ccc(/C=N/NC(=O)COc3c(C)cccc3C)cc2)cc1	x	x	-11	2	1	x
COc1ccc(Cl)cc1NC(=O)CN(C(=O)c1ccco1)C1CCCCC1	-1	63*	12	13	0.9	31
C=CCn1c2ccccc2c(=O)c2cc(C#Cc3ccccn3)ccc21	-2	80*	x	x	x	36
Cc1sc(NC(=O)c2ccccc2)c(C(=O)NC(C)C)c1C	-10	6	1	8	0.9	x
COc1cccc(C2=Nc3cccc4cccc(c34)N2)c1	18	73*	-12	16	0.8	38
O=C(Nc1cc(S(=O)(=O)N2CCOCC2)ccc1N1CCCC1)c1ccc(Cl)cc1	-6	60*	x	x	x	45
N#CCCCc1cc2ccccc2cn1	-4	-8	x	x	x	x
O=S(=O)(NCCc1ccccc1)c1ccc(Br)cc1	4	8	x	x	x	x
Cc1c2cnn(CC(=O)Nc3c(F)c(F)cc(F)c3F)c(=O)c2c(C)n1Cc1ccc(F)cc1	x	x	-4	11	0.9	x
C=CCn1c(O)c(N=NC(=O)CNC(=O)c2ccncc2)c2ccccc21	0	-1	x	x	x	x
O=C(Nc1cc(S(=O)(=O)N2CCOCC2)ccc1N1CCCC1)c1ccc2c(c1)S(=O)(=O)c1ccccc1C2=O	-12	74*	-2	20	0.8	40
CN(C(=S)NC(=O)C1CC1)c1ccc(O)cc1	2	60*	x	x	x	-1
Cc1c(Cl)cccc1N=Cc1ccc([N+](=O)[O-])s1	3	77*	4	4	1	-5
CCc1ccc(Nc2n[n+](-c3ccccc3)c(-c3c(Cl)cccc3Cl)s2)cc1	4	80*	x	x	x	34
SMILES	HKDC1 inhibitor	PfGluPho inh	G6PDH CS	Diaphorase inh	Diaph act CS	PfGluPho conf	others
O=C(CN1CCN(c2cccc(C(F)(F)F)c2)CC1)Nc1ccc2c(c1)OCCCO2	x	3	x	x	x	x
CCn1c(C)c(C(C)=O)c(N2CCN(c3cccc(Cl)c3)CC2)nc1=S	-3	12	15	33	0.7	x
O=C(CCl)N(c1ccccc1)c1c[nH]c2ccccc12	21	1	8	17	0.8	x
C=CCSc1nnc(NC(=O)c2ccc(N3CCCC3=O)cc2)s1	3	-10	x	x	x	x
Cc1c(Cl)cccc1NC(=O)Cn1cccc1	-11	8	-6	11	0.9	x
Cc1ccc(S(=O)(=O)Nc2ccc3[nH]c(=O)[nH]c3c2)c(C)c1	11	49	9	24	0.8	20
NC(=O)c1c(N)sc2c1CCCC2	12	40	11	24	0.8	x
O=c1c2ccccc2sn1-c1cc(S(=O)(=O)N2CCOCC2)ccc1N1CCCC1	-7	112*	1	4	1	107*	Diaphorase 10uM=-10;Diaph ctr 30uM=-7
Cc1cc(C)c2c(-n3cccc3)c(NC(=O)OC(C)C)sc2n1	-2	62*	3	9	0.9	22
Cc1ccc2sc(C)[n+](CCO)c2c1	-7	45	-2	7	0.9	x
Cc1ccc2c(c1)C1C=CCC1C(C(=O)NCCCN1CCOCC1)N2 (centres undefined)	3	2	x	x	x	x
CCOc1cc(/C=N/NC(=O)c2ccc(-c3csc(Nc4ccc(C)cc4)n3)cc2)ccc1OCC(=O)O	6	2	-4	32	0.7	x
COc1ccc(-c2cn3cc(C)ccc3n2)cc1F	-5	107*	8	-3	1	73*	Diaphorase 10uM=64*;Diaph ctr 30uM=54*
Clc1cccc(Oc2ncc(CN3CCOCC3)s2)c1	-1	-9	5	6	0.9	x
CCN(C(=O)CSc1nnc(C)n1-c1ccccc1)C1CCS(=O)(=O)C1 (centres undefined)	9	14	6	21	0.8	x
O=C(Nc1scc(-c2ccccc2)c1C(=O)O)c1ccc(F)cc1	9	55	x	x	x	x
COc1cc(NC2CCCCC2O)c2nc(-c3ccc(Cl)cc3)ccc2c1 (centres undefined)	23	61*	x	x	x	42
O=C1Nc2ccccc2N=C(c2ccccc2)C1Br (centres undefined)	-6	19	16	7	0.9	x
CCOc1ccc(/C=C/[N+](=O)[O-])c2ccccc12	32	64*	33	34	0.7	10
Cc1ccccc1N=Cc1ccc[nH]1	-3	-6	x	x	x	x
CCOC(=O)C1CCN(C(=O)COC(=O)CSc2ccc([N+](=O)[O-])cc2)CC1	0	42	x	x	x	x
C=CCc1c(C)[nH]c2c(OC)cccc2c1=S	-5	62*	0	21	0.8	36
O=C(c1ccc(S(=O)(=O)Nc2ccccc2)cc1)N1CCCC(C(F)(F)F)C1 (centres undefined)	2	-11	x	x	x	x
CC(C)c1ccc(C(=O)Nc2nnc(S(=O)(=O)N3CCCCC3)s2)cc1	-1	-20	x	x	x	x
Cc1cc(O)c(N=Cc2cc3c(cc2[N+](=O)[O-])OCO3)cc1C	-1	54	x	x	x	x
S=C(N/N=C/c1ccc2ncccc2c1)Nc1cccnc1	-6	69*	-1	18	0.8	9
CN1CCN(C(=S)C(=O)Nc2ccc(Br)cc2)CC1	-9	81*	10	9	0.9	74*	Diaphorase 10uM=-9;Diaph ctr 30uM=-4

Source: PubChem BioAssay (Sanford-Burnham Center for Chemical Genomics)
